Experimental data from ChEMBL document CHEMBL1154577, “Cytotoxic biflavonoids from Selaginella delicatula” (J Nat Prod, 2000).

Tests used:
[1] = tested on: Raji; experiment: Cytotoxicity against human Raji cells at 100 uM after 3 days; type: functional; details: 72 h
In short: (§1)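 K562 (erythroleukemia) and Raji (EBV-transformed B) cells grown in RPMI-1640 with 10% FCS, 100 U/mL penicillin and 100 µg/mL streptomycin at 37 °C under humidified 5% CO2. They were cultured with or without various concentrations for 3 days, then pulsed with tritiated thymidine for 16 h before harvest. Radioactivity was counted by scintillation and inhibition calculated; mean of three independent experiments.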

[2] = tested on: Raji; experiment: Cytotoxicity against human Raji cells at 50 uM after 3 days; type: functional; details: 72 h; in short: as §1
[3] = tested on: Raji; experiment: Cytotoxicity against human Raji cells at 25 uM after 3 days; type: functional; details: 72 h; in short: as §1
[4] = tested on: Raji; experiment: Cytotoxicity against human Raji cells at 12.5 uM after 3 days; type: functional; details: 72 h; in short: as §1
[5] = tested on: Calu-1; experiment: Cytotoxicity against human Calu1 cells at 100 uM after 3 days; type: functional; details: Calu-1, 72 h
In short: (§2)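 Vero, Wish, Calu-1 and HeLa cells were kept in MEM with 10% FCS, 100 µg/mL streptomycin and 100 U/mL penicillin at 37 °C under humidified 5% CO2. Cells were exposed to various concentrations, or none, for 3 days, with a tritiated thymidine pulse for the final 16 h before harvest. Incorporation was read by scintillation counting and inhibition calculated; three independent experiments averaged.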

[6] = tested on: Calu-1; experiment: Cytotoxicity against human Calu1 cells at 50 uM after 3 days; type: functional; details: Calu-1, 72 h; in short: as §2
[7] = tested on: Calu-1; experiment: Cytotoxicity against human Calu1 cells at 25 uM after 3 days; type: functional; details: Calu-1, 72 h; in short: as §2
[8] = tested on: Calu-1; experiment: Cytotoxicity against human Calu1 cells at 12.5 uM after 3 days; type: functional; details: Calu-1, 72 h; in short: as §2
[9] = tested on: K562; experiment: Cytotoxicity against human K562 cells at 100 uM after 3 days; type: functional; details: K562, 72 h; in short: as §1
[10] = Cytotoxicity against african green monkey Vero cells at 100 uM after 3 days; type: cell-based; details: chlorocebus sabaeus, read-out: INH; in short: as §2
[11] = tested on: HeLa; experiment: Cytotoxicity against human HeLa cells at 100 uM after 3 days; type: functional; details: 72 h; in short: as §2
[12] = tested on: WISH; experiment: Cytotoxicity against human Wish cells at 100 uM after 3 days; type: cell-based; details: 72 h; in short: as §2
[13] = tested on: Raji; experiment: Cytotoxicity against human Raji cells after 3 days; type: functional, cell-based; details: 72 h; in short: as §1
[14] = tested on: Calu-1; experiment: Cytotoxicity against human Calu1 cells after 3 days; type: functional, cell-based; details: Calu-1, 72 h; in short: as §2
[15] = tested on: K562; experiment: Cytotoxicity against human K562 cells after 3 days; type: functional, cell-based; details: K562, 72 h; in short: as §1
[16] = tested on: Vero; experiment: Cytotoxicity against african green monkey Vero cells after 3 days; type: cell-based; details: Chlorocebus sabaeus, 72 h; in short: as §2
[17] = tested on: WISH; experiment: Cytotoxicity against human Wish cells after 3 days; type: cell-based; details: 72 h; in short: as §2
[18] = tested on: HeLa; experiment: Cytotoxicity against human HeLa cells after 3 days; type: functional, cell-based; details: 72 h; in short: as §2

COc1cc(O)c2c(=O)cc(-c3ccc(OC)c(-c4c(O)cc5c(c4O)C(=O)C[C@H](c4ccc(O)cc4)O5)c3)oc2c1
inhibition at 100 µM [1]: 96.3%
inhibition at 50 µM [2]: 24.7%
inhibition at 25 µM [3]: 22.3%
inhibition at 12.5 µM [4]: 17.9%
inhibition at 100 µM [5]: 100%
inhibition at 50 µM [6]: 55.4%
inhibition at 25 µM [7]: 29.9%
inhibition at 12.5 µM [8]: 15.8%
inhibition at 100 µM [9]: 18%
cytotoxicity at 72 h, 100 µM [10]: 26.8%
inhibition at 100 µM [11]: 35%
inhibition (INH) [12]: -65%

COc1ccc(-c2cc(=O)c3c(O)cc(O)cc3o2)cc1-c1c(O)cc2oc(-c3ccc(O)cc3)cc(=O)c2c1O
inhibition at 100 µM [1]: 98.4%
inhibition at 50 µM [2]: 68.5%
inhibition at 25 µM [3]: 60.7%
inhibition at 12.5 µM [4]: 34.2%
inhibition at 100 µM [5]: 100%
inhibition at 50 µM [6]: 77.9%
inhibition at 25 µM [7]: 44.6%
inhibition at 12.5 µM [8]: 42.6%
inhibition at 100 µM [9]: 10.8%
cytotoxicity at 72 h, 100 µM [10]: -6.6%
inhibition at 100 µM [11]: 5.5%
inhibition (INH) [12]: -90%

COc1cc(O)c2c(=O)cc(-c3ccc(OC)c(-c4c(O)cc5oc(-c6ccc(O)cc6)cc(=O)c5c4O)c3)oc2c1
IC50 [13]: > 100 µM
IC50 [14]: > 100 µM
IC50 [15]: > 100 µM
IC50 [16]: > 100 µM
IC50 [17]: > 100 µM
IC50 [18]: > 100 µM

COc1cc(O)c2c(=O)cc(-c3ccc(OC)c(-c4c(OC)cc5c(c4O)C(=O)C[C@H](c4ccc(O)cc4)O5)c3)oc2c1
IC50 [13]: > 100 µM
IC50 [14]: > 100 µM
IC50 [15]: > 100 µM
IC50 [16]: > 100 µM
IC50 [17]: > 100 µM
IC50 [18]: > 100 µM

O=c1cc(-c2ccc(O)c(-c3c(O)cc(O)c4c(=O)cc(-c5ccc(O)cc5)oc34)c2)oc2cc(O)cc(O)c12 [AMENTOFLAVONE]
IC50 [13]: > 100 µM
IC50 [14]: > 100 µM
IC50 [15]: > 100 µM
IC50 [16]: > 100 µM
IC50 [17]: > 100 µM
IC50 [18]: > 100 µM

O=c1cc(-c2ccc(O)c(-c3c(O)cc4oc(-c5ccc(O)cc5)cc(=O)c4c3O)c2)oc2cc(O)cc(O)c12 [ROBUSTAFLAVONE]
IC50 [13]: > 100 µM
IC50 [14]: > 100 µM
IC50 [15]: > 100 µM
IC50 [16]: > 100 µM
IC50 [17]: > 100 µM
IC50 [18]: > 100 µM
